Columns and labels:
Type in all cases: functional, organism-based
[1] = species on record: Homo sapiens; experiment: Inhibitory activity against phospholipase C (PLC 0.05 U/mL) induced aggregation in Human Platelets
In short: (§1)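 Washed platelets from drug-free (≥10 days) human volunteers, suspended in modified Tyrode's solution pH 7.4 at 3 × 10^8/mL. Compound preincubated 3 min at 37 °C before agonist addition. Aggregation read turbidometrically (Born method, Mustard modification) in a dual-channel aggregometer. Values mean ± SEM from four to six donors; tested up to 400 μM.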

[2] = species on record: Homo sapiens; experiment: Inhibitory activity against endoperoxide (U-46,619 2 uM) induced aggregation in Human Platelets; in short: as §1
[3] = species on record: Homo sapiens; experiment: Inhibitory activity against thrombin (0.03 U/mL) induced aggregation in Human Platelets; in short: as §1
[4] = species on record: Homo sapiens; experiment: Inhibitory activity against endoperoxide (U-46,619 2 uM) induced aggregation in Human Platelets; NI is No Inhibitory activity up to a concentration of 400 uM; in short: as §1
[5] = species on record: Homo sapiens; experiment: Inhibitory activity against thrombin (0.03 U/mL) induced aggregation in Human Platelets; NI is No Inhibitory activity up to a concentration of 400 uM; in short: as §1

Row | IC50 [2] | IC50 [3] | IC50 [4] | IC50 [5] | Compound | IC50 [1]
1 | 0.14 µM | 150 µM |  |  | COc1cc(C[C@H]2NCCc3cc(O)c(O)cc32)cc(OC)c1OC | 175 µM
2 |  |  | No inhibition | No inhibition | COc1cc(CC2NCCCc3cc(O)c(O)cc32)cc(OC)c1OC (configuration not stated) | 30 µM
3 |  |  | No inhibition | No inhibition | COc1cc(CC2NCCCc3cc4c(cc32)OCO4)cc(OC)c1OC (configuration not stated) | 3 µM
4 | 11 µM | 50 µM |  |  | COc1cc(C[C@@H]2NCCc3cc(O)c(O)cc32)cc(OC)c1OC [TRETOQUINOL] | 50 µM

Reference: ChEMBL document CHEMBL1123391, “Synthesis and investigation of the beta-adrenoceptor agonist and platelet antiaggregatory properties of 1,7,8-trisubstituted 2,3,4,5-tetrahydro-1H-2-benzazepine analogues of trimetoquinol” (J Med Chem, 1986)
